Rows were chosen to be rich in hits. Some 2.1% of all compounds tested hit in one or more screens of this group.
p97 inhibitor = inhibitors of human p97 ATPase. P55072. recombinant p97 ATPase, Kinase-Glo ATP luminescence, 3 h. inhibition, % at 8 µM. actives 0.42% (n = 220,000); in the data active means inhibition above about 15%;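 further: 0% = DMSO vehicle and 100% = wells lacking enzyme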
Runt-CBFb FRET = inhibitors of human RUNX1 Runt domain binding to CBFb. actives 0.46% (n = 220,000). inhibition, % at 20 µM. Q01196+Q13951. AID 1496. Cerulean-Runt/Venus-CBFb FRET ratio 530/480, 1 h;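 active means inhibition over about 50% at 20 µM in the single-dose screen, limit read from the data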;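 further: 0% = DMSO wells and 100% = excess unlabeled CBFb competitor control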
Target sequence (Q01196 whole entry, looked up, the tested form may be a part): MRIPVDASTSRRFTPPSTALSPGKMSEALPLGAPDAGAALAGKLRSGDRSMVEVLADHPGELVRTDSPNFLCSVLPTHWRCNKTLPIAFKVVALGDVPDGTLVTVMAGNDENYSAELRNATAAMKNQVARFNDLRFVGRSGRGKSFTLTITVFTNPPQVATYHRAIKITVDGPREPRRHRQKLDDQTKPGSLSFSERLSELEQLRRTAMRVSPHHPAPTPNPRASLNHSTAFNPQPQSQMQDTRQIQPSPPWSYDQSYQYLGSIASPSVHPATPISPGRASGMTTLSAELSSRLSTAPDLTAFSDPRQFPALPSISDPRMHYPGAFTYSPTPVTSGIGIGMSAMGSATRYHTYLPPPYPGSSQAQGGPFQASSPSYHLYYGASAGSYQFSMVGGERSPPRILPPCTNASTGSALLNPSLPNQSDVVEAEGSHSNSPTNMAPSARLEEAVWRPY
Target sequence (Q13951 whole entry, looked up, the tested form may be a part): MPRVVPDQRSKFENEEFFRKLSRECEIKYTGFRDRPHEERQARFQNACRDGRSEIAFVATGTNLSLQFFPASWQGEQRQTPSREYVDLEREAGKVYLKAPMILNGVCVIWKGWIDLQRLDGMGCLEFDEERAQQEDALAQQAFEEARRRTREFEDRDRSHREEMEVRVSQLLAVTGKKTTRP
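Assay system: Cerulean-Runt domain / Medium: Tris 50 mM pH 7.5, KCl, K2SO4, 0.01% BSA / Timing: protein complex preformed 1 h, compound exposure 1 h, room temperature, dark / Measured by: FRET, excitation 422 nm, emission at 530 and 480 nm / Evaluation: loss of energy transfer signal / Control set: 5 µM unlabeled CBFb as full-inhibition high control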
Runt-SMMHC FRET = inhibitors of human RUNX1 Runt domain binding to CBFb-SMMHC | Cerulean-Runt/Venus-CBFb-SMMHC FRET ratio 530/480, 1 h | inhibition, % at 20 µM | actives 0.74% (n = 220,000) | AID 1434;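 active means mean inhibition across duplicate retests at 20 µM reaching about 50%, limit read from the data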;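 further: 0% = DMSO wells and 100% = wells with excess untagged CBFb-SMMHC; inhibitors lower the FRET ratio by blocking Runt binding to CBFb-SMMHC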
RanGTP-Impb inh = inhibitors of RanGTP-importin-beta interaction, primary screen, biochemical, FRET, CFP-Ran, YFP-importin-beta, homogeneous | actives 1.1% (n = 300,000) | inhibition, % (concentration not given with the values) | cell-free CFP-Ran/YFP-importin-beta FRET ratio;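 active means more than half of the replicate wells show a fall in the fluorescence ratio signal beyond about 16%, limit read from the data, passing the limit was not always enough; inconclusive means exactly half of the replicate wells pass the set limit; inactive means fewer than half of replicates pass the limit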;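 further: 0% = DMSO wells and 100% = Ran loaded with GDP instead of GTP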
Tb hexokinase = blocks Trypanosoma brucei hexokinase 1 activity; recombinant TbHK1, G6PDH-coupled NADH A340; inhibition, % at 10 µM; actives 0.11% (n = 220,000);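 active means inhibition of 50% or more in the single-dose primary screen; inactive means inhibition below 50%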
Hck Nef HTS = inhibitors of human Hck kinase activated by Nef; AID 463187; P08631; inhibition, % at 20 µM; Recombinant Hck-YEEI plus Nef, Z-Lyte FRET kinase assay; actives 0.68% (n = 220,000);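 active means Hck-Nef kinase inhibition above about 50%, limit read from the data; inactive means inhibition below that limit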;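 further: 0% = DMSO with Hck plus Nef and 100% = Hck alone without Nef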
p97 confirm = confirmation of human p97 ATPase inhibitors | AID 1517 | recombinant p97 ATPase, Kinase-Glo ATP luminescence | actives 44% (n = 760) | shares compounds with p97 inhibitor | inhibition, % at 8 µM;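 active means percent inhibition of p97 ATPase above a set limit, the primary screen's mean plus 3 SD, cut at about 15% in these data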;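 further: 0% = DMSO wells and 100% = wells lacking p97 protein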
RUNX1 CBFb TR = disrupts human RUNX1 Runt domain binding to CBFb; shares compounds with Runt-CBFb FRET; TR-FRET RUNX1 Runt domain-CBFb binding; actives 20% (n = 480); inhibition, % at 20 µM; in the data active means inhibition above about 40%
Hck Nef conf = Hck-Nef kinase inhibition, confirmation | shares compounds with Hck Nef HTS | Recombinant Hck-YEEI:Nef, Z-Lyte FRET kinase assay | calls only at 10 µM | actives 28% (n = 1,300) | AID 463188;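 active means average inhibition of at least 50%, with Z-scores no higher than 3 in both the phospho-tyrosine peptide and fluorescence counterscreens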
* = called active by the depositor; i = inactive; ? = inconclusive; / = no result given; + = active, no number.

SMILES	p97 inhibitor	Runt-CBFb FRET	Runt-SMMHC FRET	RanGTP-Impb inh	Tb hexokinase	Hck Nef HTS	RUNX1 CBFb TR	others
S=C(NCc1ccco1)N1CCN(Cc2ccco2)CC1	3.4	/	0.8	-1.6	4.7	1.8	/
COc1ccccc1NS(=O)(=O)c1cc(NC(=O)c2sccc2C)ccc1N1CCCC1	2.9	51.3*	23.0	0.4	2.9	1.0	-119.9
COc1c(O)cnn(-c2ccccc2)c1=O	3.9	0.5	0.3	-0.3	-8.5	7.2	/
Cc1cc(C)nc(Sc2nc(Cl)nc(N(c3ccccc3)c3ccccc3)n2)n1	4.3	58.8*	53.2	-0.2	-8.9	0.4	17.6
Cc1nnc(NC(=O)CSc2nnc(CC(=O)Nc3ccccc3C)n2C)s1	/	/	/	3.1	/	/	/
Cc1oc2cc(O)ccc2c(=O)c1Oc1ccccc1	0.6	-2.1	-3.0	6.6	0.4	5.4	/
CCCC(=O)NC(c1cccs1)c1cc([N+](=O)[O-])c2cccnc2c1O (configuration not stated)	2.7	7.4	12.3	-1.3	4.6	4.4	/
O=C(CCNC(=O)c1ccc(Br)cc1)NNC(=O)C1COc2ccccc2O1 (configuration not stated)	/	/	/	2.1	/	/	/
Cc1[nH]c2ccccc2c1SCC(=O)O	2.2	69.7*	-9.4	-3.6	5.8	-7.4	-28.2
Cc1ccc(C(=O)c2sc3nsc(C)c3c2N)cc1	3.9	50.0*	28.1	12.3	-3.9	0.4	44.5*
CN(CC(=O)Nc1ccccc1C(F)(F)F)C(=O)CSCc1ccccc1	/	/	/	1.0	/	/	/
COc1ccccc1-c1nnc(NC(=O)C(C)SC2=NCCS2)s1 (configuration not stated)	17.2*	2.6	1.1	1.9	-25.6	7.8	/	p97 confirm=19.6*
O=[N+]([O-])/C(=C\Nc1ccc(F)cc1F)S(=O)(=O)c1ccccc1	/	/	/	0.0	/	/	/
C=CCN1C(=O)/C(=C2/Sc3ccc(OC)cc3N2C)SC1=NCc1ccccc1	0.2	51.2*	36.6	1.1	-6.4	-45.4	10.5
COc1ccc2c(c1)CCc1c(C(=O)Nc3ccn(Cc4ccc(C)cc4)n3)noc1-2	-0.5	-2.0	-4.3	-4.6	3.8	4.6	/
Cc1[nH]c2ccccc2c1C1=NNC(=Nc2ccc(F)cc2)SC1	5.5	53.4*	47.2	/	-17.3	0.5	-1.5
COc1cccc(CN2C(=NC(=O)C3CC3)SC3CS(=O)(=O)CC32)c1 (configuration not stated)	/	/	/	7.4	/	/	/
COc1ccc(-c2nc(-c3ccc(O)cc3O)cs2)cc1OC	17.4*	-1.2	-4.2	-2.3	-16.0	60.6*	/	p97 confirm=19.0*;Hck Nef conf=+
COc1ccc(/C=N/NC(=O)c2cc(O)c(O)c(O)c2)cc1Cn1cc([N+](=O)[O-])cn1	17.3*	53.8*	48.7	8.5	-7.6	50.4*	-5.1	p97 confirm=31.0*;Hck Nef conf=i
CC#CCN(Cc1ccco1)C(=O)c1ccc(OC2CCN(Cc3ccccn3)CC2)cc1	/	/	/	4.2	/	/	/
Cn1c(-c2cc3ccccc3oc2=O)nc2ccccc21	7.3	-0.3	0.6	-1.9	-38.0	-2.7	/
Cn1c(=O)c2sccc2n2c(CCCC(=O)NC3CCN(Cc4ccccc4)CC3)nnc12	/	/	/	5.1	/	/	/
COc1ccc(C2C3=C(CC(C)(C)CC3=O)Nc3n[nH]c(C)c32)cc1 (configuration not stated)	3.8	-0.6	0.5	6.4	-26.9	-6.7	/
COc1ccc(C2CC(=O)N3CN(c4ccc(C)c(Cl)c4)CSC3=C2C#N)cc1OC (configuration not stated)	0.6	59.0*	100.4*	-1.1	-28.1	0.1	-24.0
Nc1ncnc2oc(-c3ccco3)c(-c3ccco3)c12	16.9*	16.8	0.9	-4.9	-17.4	71.3*	/	p97 confirm=13.2;Hck Nef conf=+
SMILES	p97 inhibitor	Runt-CBFb FRET	Runt-SMMHC FRET	RanGTP-Impb inh	Tb hexokinase	Hck Nef HTS	RUNX1 CBFb TR	others
CCOC(=O)c1c(NC(C)=O)sc2c1CCC(C=O)=C2Sc1ccccc1	4.9	53.4*	32.5	0.6	-13.2	-1.9	-19.4
O=C(COC(=O)c1cccnc1Cl)NCc1ccco1	1.1	-0.2	-2.1	-0.1	-1.6	9.8	/
COC(=O)c1cc2c(=O)n3ccccc3nc2n(Cc2cccnc2)c1=N	1.2	/	/	-0.3	-5.7	46.9	/
CN(C)S(=O)(=O)c1cccc(NC(=S)N/N=C/c2ccc(O)c(O)c2O)c1	16.0*	37.0	8.7	3.8	45.5	91.5*	/	p97 confirm=20.0*;Hck Nef conf=+
O=C(NC1CCCCC1)C1CCN(S(=O)(=O)N2CCCCCC2)CC1	2.3	-1.6	-9.5	-3.0	-1.1	0.1	/
CCOC(=O)c1cc2c(=O)n3cccc(C)c3nc2n(CCOC)c1=NC(C)=O	3.0	94.5*	87.4*	70.4*	-22.9	87.0*	-3.4
CCCCn1c(NS(=O)(=O)c2ccc(C)cc2)c(S(=O)(=O)c2ccccc2)c2nc3ccccc3nc21	24.1*	3.1	39.1	13.5	-3.3	97.1*	/	p97 confirm=39.0*;Hck Nef conf=i
Cc1c(CC(=O)N2CCN(C(=O)C3COc4ccccc4O3)CC2)c(=O)oc2cc(O)cc(O)c12 (configuration not stated)	/	/	/	5.3	/	/	/
Cc1ccc(S(=O)(=O)c2cc3c(=O)n4ccccc4nc3n(CC3CCCO3)c2=N)cc1C (configuration not stated)	1.3	97.8*	106.4*	154.3*	-11.6	3.8	29.2
O=C(CCCn1cncn1)N1CCCC(Nc2ccc(F)cc2)C1 (configuration not stated)	/	/	/	-1.2	/	/	/
COc1ccc(OC)c(/C=C2\SC(=S)N(NS(=O)(=O)c3ccccc3)C2=O)c1	/	/	/	-5.7	/	/	/
COc1ccc(OCC(O)Cn2c(N)nc3c2c(=O)[nH]c(=O)n3C)cc1 (configuration not stated)	-0.7	-2.6	-1.7	-4.9	-0.9	8.3	/
CCCOC(=O)C1=C(C)NC2=C(C(=O)CC(C)(C)C2)C1c1cccnc1 (configuration not stated)	4.3	63.4*	127.2*	?	-7.6	32.8	-15.4
Cn1cc(C(N)=O)c2ccccc21	0.0	-0.5	-0.9	?	0.3	18.8	/
CC(C)c1nc2sc3c(=O)[nH]cnc3c2c2c1CCCC2	15.8*	-2.8	-0.2	1.2	-18.4	-0.2	/	p97 confirm=19.9*
O=P(O)(O)c1ccccc1OCCOCCOc1ccccc1P(=O)(O)O	1.3	0.7	-5.4	/	4.4	-10.9	/
O=[N+]([O-])c1ccccc1NC(=S)N/N=C/c1ccc(O)c(O)c1	19.2*	11.4	6.2	-1.6	-29.4	86.7*	/	p97 confirm=22.0*;Hck Nef conf=i
COC(=O)c1ccccc1NC(=O)N1CCCC1	2.8	1.3	-0.9	/	2.2	10.6	/

Compound activity (PubChem BioAssay)
